Consider ten molecules from PubChem BioAssay.

Molecules are shown by their SMILES. Calls of active or inactive are those of the source.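 How the source made its calls, unless noted: active means fluorescence slope higher than the sample average by over 3 SD (cut at about -0.22 in these data, passing the limit was not always enough); inactive means the rest.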

Test [1] can be described thus: inhibitors of TNFa-induced NFkB p65 translocation, primary screen, imaging, HUVEC, MLSMR starter and 10KST1 sets (AID 438;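 active means inhibition above 20% together with a positive visual image hit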;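 further: compound added about 3h40 before a 20 min TNFalpha stimulation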;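 on inhibition: signal is the nuclear over cytoplasmic p65 intensity ratio per well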). The conditions noted are these: HUVEC TNFa-induced p65 nuclear translocation; cell count: measured here: nuclei count (cytotoxicity indicator), at 2.08 µM; inhibition: at 2 µM, stronger effect = higher value, 0% TNFa-plus-vehicle, 100% no-TNFa wells.
Test [2] is described as follows: reduction of polyQ htt aggregates in cells – imaging, exon1htt(103Q)mCFP cells, high-content imaging, primary screen (AID 483;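 active means visual image review flags a hit and inhibition of aggregation exceeds 20%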;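 further: compound exposure lasted 3 days before fixation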;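 on nuclei count: percent of the per-plate median nuclei count of sample wells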). To be noted: exon1htt(103Q)mCFP cell line, aggregate imaging, at 2 µM; inhibition of aggregation: stronger effect = higher value; nuclei count: measured here: cell count, toxicity.
Test [3] can be described thus: endothelial E-selectin expression blockers – imaging, HUVEC, immunofluorescence, MLSMR starter and 10KST1 sets, primary screen (AID 487;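 active means visually confirmed hit in the image check and inhibition above 20%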;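 on inhibition: signal is fraction of cell area covered by stained E-selectin grains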;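 on nuclei count: 100% = median nuclei count of all wells on the same plate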). To be noted: HUVEC TNFalpha-induced E-selectin immunofluorescence imaging, at 2 µM; inhibition: stronger effect = higher value; nuclei count: measured here: cell number, toxicity.
Test [4] addresses Voltage-gated potassium channel subunit beta-2 (Rattus norvegicus) (UniProt P62483). In words: inhibitors of rat Kvbeta2 reductase activity – biochemical, NADPH fluorescence, primary screen (AID 622).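 Further: slope of raw intensity against log time taken from 70 to 1610 s.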 The conditions noted are these: recombinant KvBeta, 4-cyanobenzaldehyde reduction, at 10 µM, stronger effect = higher value.
The target is the same in test [5]. In words: enhancers of rat Kvbeta2 NADPH turnover – biochemical, NADPH fluorescence, primary screen (AID 623;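 active means NADPH fluorescence slope more negative than the mean of all samples by about 3 SD, 99.7% confidence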;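 further: fluorescence intensity change per second fitted from 20 to 320 s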). The conditions noted are these: Recombinant KvBeta, NADPH fluorescence decrease slope, 10 min; at 10 µM; stronger effect = lower value.
Test [6] has as its target Alpha-2C adrenergic receptor (Homo sapiens) (UniProt P18825). Description: compounds altering alpha2C-coupled GIRK flux – cell-based, HEK293 alpha2C/GIRK1/2, thallium flux, primary screen (AID 624;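 active means fluorescence slope after compound addition differing from the mean of all screened samples at 99.7% confidence, in either direction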;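 further: slope of fluorescence ratio to pre-addition baseline per second over 15 to 24 s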). The conditions noted are these: thallium flux BTC fluorescence, at 10 µM, actives lie on both sides.
The nature of test [7]: inhibitors of larval lipid processing in zebrafish, primary screen, whole organism, PED6 fluorescence, gall bladder and intestine (AID 686;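 active means a full or partial loss of lipid-probe fluorescence in the fish gall bladder, intestine or both, judged by eye; inactive means no fluorescence loss, or compound toxic to the fish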;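 further: larvae 5 to 7 days old with five fish per well; signal comes from phospholipase A2 cleavage of quenched PED6 carried via bile; overnight exposure to compound and PED6 before scoring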). To be noted: Zebrafish larvae PED6 lipid processing, fluorescence scoring; screened at 20 µM (by protocol). A digest of the protocol:
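Also added: quenched phospholipase substrate PED6, 100 nM final, ingested by larvae; System: zebrafish larvae, 5-7 d; Quantity: 5 larvae per well; Compound: 20 µM single dose; Schedule: overnight compound and PED6 incubation; Read-out: visual per-well fluorescence inhibition score; Measured by: By-eye fluorescence microscopy; Medium: E3.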

Test [8] can be described thus: blockers of RIG-like receptor reporter activation – cell-based, Sendai virus stimulus, luciferase, 10K MLSCN set, TLR/RLR signaling modifier project, primary screen (AID 602276;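 active means inhibition at or above 50% at 10 µM; inactive means inhibition below 50%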;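 further: firefly luciferase from ISG56 promoter only with Renilla not read in this screen; 0% = Sendai virus plus DMSO and 100% = medium plus DMSO without virus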). The conditions noted are these: HEK293 RL24 IRF3 luciferase reporter, at 10 µM, stronger effect = higher value. On the technique in general: In a reporter assay the amount or activity of a reporter protein is the signal.

A short description of test [9]: TLR3 IRF3 reporter activation blockers – cell-based, poly I:C stimulus, luciferase, 10K MLSCN set, primary screen (AID 602277;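 active means inhibition of the reporter signal at or above 50%; inactive means inhibition below 50%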). To be noted: HEK293-TLR3 RL24 IRF3 luciferase reporter, at 10 µM, stronger effect = higher value.

Sequence of Voltage-gated potassium channel subunit beta-2 (Rattus norvegicus) (P62483 whole entry, looked up): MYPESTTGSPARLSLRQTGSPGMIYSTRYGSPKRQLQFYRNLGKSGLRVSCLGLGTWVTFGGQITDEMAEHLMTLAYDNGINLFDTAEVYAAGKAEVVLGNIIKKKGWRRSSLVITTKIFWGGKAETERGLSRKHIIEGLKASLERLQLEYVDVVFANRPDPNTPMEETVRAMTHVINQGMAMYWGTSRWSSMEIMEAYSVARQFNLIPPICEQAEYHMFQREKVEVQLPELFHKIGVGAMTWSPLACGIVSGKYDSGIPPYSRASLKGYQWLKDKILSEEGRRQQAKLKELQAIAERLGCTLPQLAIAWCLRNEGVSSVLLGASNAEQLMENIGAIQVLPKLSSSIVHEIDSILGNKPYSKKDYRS
Sequence of Alpha-2C adrenergic receptor (Homo sapiens) (P18825 whole entry, looked up): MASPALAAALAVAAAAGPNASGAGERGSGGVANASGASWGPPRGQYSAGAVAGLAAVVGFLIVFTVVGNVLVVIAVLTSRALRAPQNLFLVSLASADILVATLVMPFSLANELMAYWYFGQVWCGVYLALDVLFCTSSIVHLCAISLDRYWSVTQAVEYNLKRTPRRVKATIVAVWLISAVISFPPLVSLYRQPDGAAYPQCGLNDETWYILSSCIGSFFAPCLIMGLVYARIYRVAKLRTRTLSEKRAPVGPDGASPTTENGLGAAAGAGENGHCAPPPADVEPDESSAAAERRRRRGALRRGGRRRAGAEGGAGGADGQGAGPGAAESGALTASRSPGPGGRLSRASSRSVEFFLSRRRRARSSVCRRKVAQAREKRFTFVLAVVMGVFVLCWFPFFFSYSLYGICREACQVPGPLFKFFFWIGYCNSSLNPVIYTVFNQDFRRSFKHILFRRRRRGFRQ

For orientation: inhibition means the drop in the measured response relative to a control, in per cent. `CC1Cc2ccccc2N1CC(=O)NC(=O)NCc1ccco1` (stereo not given): the cell count in test [1] worked out at 441. The inhibition is -2.6% (inactive) in [1], 2.3% (inactive) in test [3], 16.6% (inactive) in test [8] and 19% (inactive) in [9]. In addition, in [2], the inhibition of aggregation was 9.8% (inactive). Further, the nuclei count in [2] was 91.7%; in test [3] it was 109%. In addition, the fluorescence slope in test [4] was -0.436 (inactive). The NADPH fluorescence slope in [5] is -9.5e-06 (inactive). The slope in test [6] was 0.00524 (inactive). In addition, the outcome in test [7] was inactive.
For the molecule `Cc1cc(C(=O)Nc2c(C)n(C)n(-c3ccccc3)c2=O)c(C)o1`, the cell count in test [1] was 330. Also, the inhibition is -1.4% (inactive) in [1], 2% (inactive) in test [3], 17% (inactive) in test [8] and 14.7% (inactive) in [9]. In addition, in test [2], the inhibition of aggregation is 5.3% (inactive). Also, the nuclei count in test [2] was 101%; in test [3] it was 100%. Further, in test [4], the fluorescence slope was -0.412 (inactive). Further, the NADPH fluorescence slope in test [5] is -7.3e-05 (inactive). For the same molecule, in [6], the slope is 0.00524 (inactive). The molecule was classed as inactive in [7].
Consider `O=C(O)c1ccc(S(=O)(=O)Cc2ccccc2)cc1`, for which, in test [1], the cell count came to 422. Moreover, the inhibition was 11.4% (inactive) in test [1], -81.2% (inactive) in test [3], 16.7% (inactive) in [8] and 11.3% (inactive) in test [9]. For the same molecule, the inhibition of aggregation in [2] is 3% (inactive). In addition, the nuclei count in [2] is 88.3%; in [3] it was 113%. In test [4], the fluorescence slope was -0.421 (inactive). For the same molecule, the NADPH fluorescence slope in test [5] was 7.6e-07 (inactive). In addition, the slope in test [6] was 0.00596 (inactive). Moreover, in [7], the molecule was called inactive.
In the case of `COc1ccc(CN(C(=O)CN2C(=O)COc3ccccc32)C2CCCC2)c(OC)c1`, the cell count in [1] was found to be 658. Besides, the inhibition in [1] is -3.5% (inactive); in [3], 4.9% (inactive); in test [8], 21.9% (inactive); in test [9], 26.4% (inactive). Further, the inhibition of aggregation in test [2] was -4.6% (inactive). Besides, the nuclei count in test [2] turned out to be 102%; in [3], 104%. In test [4], the fluorescence slope is -0.435 (inactive). Moreover, the NADPH fluorescence slope in test [5] was -6.2e-05 (inactive). The slope in test [6] was 0.00491 (inactive). Further, the outcome in test [7] was inactive.
As to `COc1ccc(NC(=O)CSc2nc(C)cc(C(F)(F)F)n2)cc1`, the cell count in test [1] was 648. In addition, the inhibition in test [1] was -3.3% (inactive); in [3] it was -1% (inactive); in test [8] it was 14.9% (inactive); in test [9] it was 18.5% (inactive). Besides, the inhibition of aggregation in test [2] is 8.8% (inactive). Moreover, the nuclei count in [2] was 95.3%; in [3], 92.8%. For the same molecule, in [4], the fluorescence slope is -0.418 (inactive). Also, the NADPH fluorescence slope in test [5] was -2.1e-05 (inactive). Further, the slope in test [6] is 0.00507 (inactive). In addition, the molecule was classed as inactive in [7].
In the case of `CCn1c(SCC(=O)Nc2ccc3c(c2)OCO3)nnc1-c1cnccn1`, in test [1], the cell count stood at 542. The inhibition in test [1] is -3.4% (inactive); in test [3], -72.2% (inactive); in test [8] it was 15.5% (inactive); in test [9] it was 16.7% (inactive). In test [2], the inhibition of aggregation is 1.7% (inactive). For the same molecule, the nuclei count in test [2] was 89.2%; in [3], 118%. The fluorescence slope in test [4] was -0.437 (inactive). Also, in [5], the NADPH fluorescence slope was -5.6e-05 (inactive). Besides, the slope in test [6] is 0.00469 (inactive). For the same molecule, in [7], the outcome was inactive.
With `Cc1ccc(C(O)c2nc3ccccc3n2C(C)C)cc1` (stereo not given), the cell count in [1] stood at 304. Further, the inhibition in [1] was -3.7% (inactive); in [3], 28.8% (inactive); in [8] it was 20% (inactive); in test [9], 11.8% (inactive). Besides, the inhibition of aggregation in test [2] is 11% (inactive). Besides, the nuclei count in [2] came to 91.7%; in test [3], 86.7%. Also, the fluorescence slope in test [4] is -0.418 (inactive). In addition, the NADPH fluorescence slope in [5] was -1.7e-05 (inactive). For the same molecule, the slope in test [6] was 0.00388 (inactive). Besides, the outcome in test [7] was inactive.
With `Cc1ccc2nc(C3CCN(CC(=O)N4CCCCCC4)CC3)[nH]c2c1`, the cell count in test [1] was 579. Besides, the inhibition was -13.8% (inactive) in test [1], -39.2% (inactive) in test [3], 8.23% (inactive) in test [8] and 13.7% (inactive) in [9]. Further, the inhibition of aggregation in [2] was 2.2% (inactive). In addition, the nuclei count in [2] came to 101%; in test [3], 111%. The fluorescence slope in test [4] is -0.453 (inactive). In [5], the NADPH fluorescence slope was -5.8e-05 (inactive). Also, in test [6], the slope was 0.00562 (inactive). Further, in [7], the outcome is “active; weak signal in gallbladder and intestine”.
With `CC1=Nn2c(nnc2-c2ccccc2)SC1`, the cell count in [1] was 303. The inhibition in test [1] was -2.7% (inactive); in test [3] it was -19.2% (inactive); in [8] it was 11.5% (inactive); in test [9] it was -4.42% (inactive). Further, in [2], the inhibition of aggregation was -6.5% (inactive). For the same molecule, the nuclei count in test [2] came out at 121%; in test [3], 108%. Further, the fluorescence slope in test [4] was -0.374 (inactive). Further, the NADPH fluorescence slope in test [5] is -1.6e-05 (inactive). Besides, the slope in test [6] was 0.00576 (inactive). Further, the result in test [7] was inactive.
Take `CCC(=O)Oc1ccc(C/C(=N\O)c2ccc(O)cc2O)o1`: the cell count in [1] stood at 405. In addition, the inhibition in test [1] is 1.5% (inactive); in test [3], -54.6% (inactive); in test [8], -8.2% (inactive); in [9], -21.3% (inactive). In addition, the inhibition of aggregation in test [2] is 24.3% (inactive). Besides, the nuclei count was 95.9% in test [2] and 115% in test [3]. In test [4], the fluorescence slope was -0.502 (inactive). For the same molecule, in [5], the NADPH fluorescence slope is 4.5e-05 (inactive). Also, in [6], the slope was 0.00444 (inactive). Moreover, the result in test [7] was inactive.
